From ChEMBL document CHEMBL4513216, “Probing the Open Global Health Chemical Diversity Library for Multistage-Active Starting Points for Next-Generation Antimalarials” (ACS Infect Dis, 2020)

Experiment: Toxicity liver stage against HepG2, at 10uM
Type: cell-based
Parameters: test concentration 10 uM, cell line HepG2-A16-CD81EGFP
Settings: human, HepG2-A16-CD81EGFP cells; read-out: INHIBITION
Procedure, shortened: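 Uninfected HepG2-A16-CD81EGFP cells, 3 × 10^3 per well, 1536-well, plated on prespotted compound at 10 μM final, parasite-free screening media added to match infected plates; puromycin 10 μM positive, DMSO 0.5% negative; run in parallel with 48 h PbLuc assay at 37 °C, 5% CO2; viability by CellTiter-Glo luminescence, normalized to controls.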

| SMILES | cytotoxicity at 10 µM [%] |
| --- | --- |
| CCN(CC)C(=O)CSc1nnc(CCNC(=O)OC(C)(C)C)o1 | 12 |
| Cc1cc(N2CCC(N3CCOCC3)C2)n2nc(C)c(C)c2n1 (stereo not given) | 3.9 |
| CCc1cnc(N2C[C@@H]3[C@@H](C(=O)N(C)C)CCS(=O)(=O)[C@@H]3C2)nc1 | -108 |
| Cc1ccc(CN2CCc3c(CN(C)C)n[nH]c3C2)s1 | 1.93 |
| O=C(Cc1cccs1)NCC1Cn2nnc(-c3ccoc3)c2CO1 (stereo not given) | 6.06 |
| O=S(=O)(Cc1ccc(F)cc1)N1CCN(CC(O)C2CC2)CC1 (stereo not given) | 4.77 |
| COc1cc(NC2CCCN(c3ncccc3C#N)C2)cc(OC)c1 (stereo not given) | -9.25 |
| c1ccc(-n2ccc(CN3CCCCC3Cn3cncn3)n2)cc1 (stereo not given) | -7.85 |
| Cc1cnn(CC(C)NCc2nc(-c3ccsc3)oc2C)c1 (stereo not given) | -2.6 |
| Cc1sc(NC(=O)CN2CCCC(c3ncc[nH]3)C2)c(C)c1C (stereo not given) | 28.1 |
| Cc1nnc(NCc2ccccc2S(=O)(=O)N(C)C)c(C#N)c1C | -8.51 |
| CCN(CC)c1ccc(C(=O)N2CCCC(n3cncn3)C2)cn1 (stereo not given) | -4.78 |
| CCn1cc(S(=O)(=O)NC(CO)Cc2ccccc2)cn1 (stereo not given) | 6.07 |
| COc1c(CNC2CCN(c3ncccn3)CC2)c(C)nn1C | -1.66 |
| CCN(C)c1ccc(CNS(=O)(=O)CC2CCCO2)cc1F (stereo not given) | 11.9 |
| O=C(Cn1ccc2ncccc2c1=O)N1CCSCC1 | -3.06 |
| O=C(c1c[nH]cn1)N1CCC(n2cc(-c3ccsc3)nn2)CC1 | -14.3 |
| CC(C)c1cc(C2CCN(C(=O)Cn3cnc4ccccc43)CC2)[nH]n1 | 51.8 |
| Cc1ccc(C(=O)N2CCN(CCc3cccs3)CC2)c(=O)[nH]1 | -3.94 |
| Cc1cc(C)c(-n2cc(CCO)cn2)cc1C | 0.334 |
| Cc1ccc(C(=O)N2CCO[C@H]3[C@H](OCCN(C)C)CC[C@@H]32)cn1 | 4.85 |
| CC(C)N1CCC(Cn2cc(C(N)=O)cn2)CC1 | 6.39 |

| SMILES | cytotoxicity at 10 µM [%] |
| --- | --- |
| CC(C)c1nn(C)c(N(C)C)c1CNC1CCOc2ccccc21 (stereo not given) | 9.36 |
| Cc1c2ncn(CC(=O)c3ccccc3)c(=O)c2nn1C | -8.58 |
| CCc1nnc2n1CCN(C(=O)Cc1csc(-c3ccco3)n1)C2 | -8.7 |
| O=C(COC[C@@]12CCC[C@@H]1CN(C1CCC1)C2)N1CCCC1 | -110 |
| CCC(C(=O)NCc1ccncc1)N(c1ccccc1)S(C)(=O)=O (stereo not given) | -1.17 |
| O=C1NCCO[C@H]2CN(C(=O)Cc3csc4ccccc34)CC[C@@H]12 | -101 |
| CN(C)CCn1c2c(ccc1=O)CC(NC(=O)c1ccsc1)CC2 (stereo not given) | 2.15 |
| Nc1nc(Cn2ccnc2-c2cc(CN3CCCC3)cs2)cs1 | 1.4 |
| N#Cc1ccccc1N1CCCN(CC(=O)Nc2ccccc2Cl)CC1 | 1.11 |
| CC(=O)N1CCCN(C(=O)NC(C)Cn2cccn2)CC1 (stereo not given) | -13 |
| CC(c1ccncc1)n1cc2nc(N(C)C)[nH]cc-2c1=O (stereo not given) | -3.64 |
| COc1cc(C)sc1C(=O)N1CCCCC1c1ccccn1 (stereo not given) | 0.864 |
| CCCC(C#N)NC(=O)CCCOc1cccc(F)c1 (stereo not given) | -44.1 |
| O=C(CN1CCCC1CC(=O)c1ccccc1)NCc1ccccn1 (stereo not given) | 1.39 |
| O=C(C(CNCc1ccccn1)c1ccccc1)N1CCOCC1 (stereo not given) | 0.983 |
| COC[C@]1(O)CCN(C2CCN(c3ccc(Cl)cc3)CC2)CC1(C)C | -0.75 |
| CCc1nc(C)c(C(=O)N(C)Cc2cnc3ccccn23)o1 | -1.94 |
| COc1c(CNC2CCOc3c(Cl)cccc32)c(C)nn1C (stereo not given) | 28.9 |
| O=C(CC1CCCC1)N1CC[C@H]2[C@H]1CCN2c1nncs1 | -3.43 |
| CC(C)C(=O)N1CCN(C(=O)c2cc(Cl)no2)[C@H]2CS(=O)(=O)C[C@H]21 | 8.48 |
| CC(C)c1nccn1-c1cncc(C2CCCN(C3CCCC3)C2)n1 (stereo not given) | -6.63 |
| CN(C)CCNC(=O)c1nc2c(o1)CN(c1ncccn1)C2 | -0.603 |

| SMILES | cytotoxicity at 10 µM [%] |
| --- | --- |
| COc1cccc(C2CCCN2C(=O)NCCCn2cccn2)c1 (stereo not given) | 15.5 |
| Cc1cnn(CC2CCCN2C(=O)c2csc(-c3nnc[nH]3)n2)c1 (stereo not given) | -2.94 |
| O=C(Nc1nc(-c2ccccc2)ns1)N1CCN(C(=O)C2CC2)CC1 | -150 |
| CCC1CN(C(=O)COc2ccc(C)nc2)CCO1 (stereo not given) | -3.7 |
| CCN(CC)C(=O)N1CCN(CCc2ccncc2)CC1 | -38.9 |
| CC(C)c1cnc(CN(C)C2CCN(CCS(C)(=O)=O)C2)o1 (stereo not given) | 0.528 |
| c1ccc2c(c1)SCCC2NCc1ccc(N2CCOCC2)cc1 (stereo not given) | -4.86 |
| COc1cccc2c1OCC(C(=O)N1CCN(S(=O)(=O)N(C)C)CC1)C2 (stereo not given) | 3.47 |
| CCOc1ccc2ccccc2c1CNCC1CCNCC1 | -9.67 |
| Cc1cc(C2CCCN(CCCS(=O)(=O)c3ccccc3)C2)n[nH]1 (stereo not given) | -7.64 |
| Cc1cc(SCC(N)=O)nc(-c2ccc(F)cc2)n1 | -3.42 |
| COc1ccc2cc(C3CN(C(=O)C4CCOCC4)CCO3)ccc2c1 (stereo not given) | -8.68 |
| O=C(CCc1ccccc1)N1CCN(C(=O)c2ccc[nH]2)CC1 | -5.04 |
| COc1c(C)cnc(CN2CCOC(CNc3cccnn3)C2)c1C (stereo not given) | -10.5 |
| CCCN1CCC(c2nc3ccc(C)cn3n2)CC1 | -118 |
| O=C(c1c[nH]c(=O)[nH]c1=O)N1CCCC(c2nccn2CC2CCC2)C1 (stereo not given) | -3.67 |
| CC(=O)N(Cc1noc(C)n1)C1CCN(Cc2cnc(C)s2)C1 (stereo not given) | -9.65 |
| O=C(NCc1cccs1)[C@]12COC[C@H]1CN(c1ncccn1)C2 | 11.6 |
| CCN1CCC(CC(=O)N(C)CC(=O)c2ccc(O)cc2)CC1 | 1.73 |
| CCc1nc(C)c(C(C)N(C)CCOC)s1 (stereo not given) | -6.35 |
| COCCC1(CO)CCCN(C(=O)c2cc(=O)[nH]c(=O)[nH]2)C1 (stereo not given) | -5.16 |
| CN(C)C(=O)c1cccc(C2CNCCN2C)c1 (stereo not given) | -3.15 |

| SMILES | cytotoxicity at 10 µM [%] |
| --- | --- |
| Cc1cnc(C)c(Oc2ccc(Cl)c(CN3CCCC3)c2Cl)n1 | 2.61 |
| CC(=O)N1C[C@@H](c2ccsc2)[C@@H]2CN(Cc3ccccc3Cl)CC[C@@H]21 | 3.16 |
| CCNC(=O)N1CC[C@H]2CC(=O)N(CC(N)=O)CC[C@H]2C1 | 10 |
| CC(C)c1nn(C)c(Cl)c1CNCCn1cccn1 | -9.11 |
| CCS(=O)(=O)CCN1CCCC1c1noc(C2CC2)n1 (stereo not given) | -6.33 |
| Fc1cccc(N2CCCC3(C2)CN(c2ncccn2)CCO3)c1 (stereo not given) | 17.4 |
| Cc1nnc(CN(C)CC(=O)N2CCCC(C)CC2)n1C (stereo not given) | 10.6 |
| CC(C)Cn1cc2nc(N3CCC(O)CC3)[nH]cc-2c1=O | 5.92 |
| CN1[C@@H]2CC[C@H]1CN(C(=O)c1ccc(-c3ccccc3)[nH]1)CC2 | -0.372 |
| CC(=O)N1C[C@@H](c2ccsc2)[C@@H]2CN(CC3CCCCC3)CC[C@@H]21 | -7.99 |
| Cn1cncc1CN1CC[C@](C)(O)[C@@H](Oc2cccc(F)c2)C1 | -8.49 |
| Cc1ccc(CN2CCN(c3ncnc4[nH]cnc34)CC2CCO)cc1 (stereo not given) | 28 |
| O=C(CCN1CCCCC1c1cc2ccccc2[nH]1)N1CCOCC1 (stereo not given) | 7.82 |
| Cc1ccccc1OC1CCN(CC(=O)Nc2ccn(C)n2)CC1 | -3.34 |
| O=C(CN1C(=O)c2ccccc2CS1(=O)=O)c1ccc(Cl)cc1 | 4.17 |
| CCOc1ncccc1NC(=O)c1cc(C)c(C)s1 | -2.96 |
| CN(C)c1ccc(C(=O)N2CCCN(Cc3cscn3)CC2)nn1 | -9.39 |
| Cc1nnc(C2CCN(C(=O)c3ccc4nccnc4c3)CC2)s1 | 5.05 |
| CCC(NC(=O)COC)c1ccccc1OCC(=O)N1CCCC1 (stereo not given) | -6.39 |
| COc1c(CNCCc2c[nH]c3ccccc23)c(C)nn1C | 15 |
| CC(C)c1nnc2n1CCN(CC(=O)Nc1sccc1C#N)C2 | -2.6 |
| COc1ccc(CN2CCCC3(CCN(c4ccsc4)C3=O)C2)cc1 (stereo not given) | 6.92 |

| SMILES | cytotoxicity at 10 µM [%] |
| --- | --- |
| COCc1cccc(NC(=O)N(C)Cc2ncc(C)c(OC)c2C)c1 | -1.01 |
| Cc1nn(C)c(Cl)c1C1CCCN1C(=O)c1nccnc1N (stereo not given) | -6.9 |
| CN(C)S(=O)(=O)N1CCC(c2nnc(C(F)(F)F)o2)CC1 | 3.79 |
| CCc1nnc(CNC(=O)CCC2CCCN(C)C2)s1 (stereo not given) | -148 |
| CC(c1cccs1)N(C)Cc1cnc(-c2ccccn2)nc1 (stereo not given) | -6.3 |
| Nc1nc2c(s1)C(c1c(F)cccc1Cl)CC(=O)N2 (stereo not given) | 4.21 |
| CCn1nc(Br)nc1Sc1ccccc1NC(C)=O | -6.17 |
| CN1CCN(C[C@H]2OC[C@@H]3CCN(Cc4ccsc4)C[C@@H]32)CC1 | -2.19 |
| Cc1ncc(C(=O)N2CCC(N3C[C@@H](C)O[C@@H](C)C3)CC2)c(=O)[nH]1 | 3.42 |
| Cc1ccc(CN2CCN(C)c3ncccc3C2)o1 | -79.6 |
| O=C1CC(NS(=O)(=O)N2CCOCC2)CN1Cc1ccc(F)cc1 (stereo not given) | -11 |
| c1cnc(NC[C@H]2OC[C@@H]3CCN(Cc4ccncc4)C[C@@H]32)nc1 | -4.61 |
| O=C(CSc1ccncc1)NC1CC(=O)N(CCc2ccccc2)C1 (stereo not given) | 0.318 |
| CN(C)C(C(=O)Nc1nccs1)c1c(F)cccc1Cl (stereo not given) | -44.4 |
| COc1ccccc1-c1ccc(C2CCCN(C(C)=O)C2)nc1 (stereo not given) | -4.96 |
| CSc1[nH]c(=O)c(C(=O)N2CCCC2C2CCCC2)cc1C#N (stereo not given) | 5.58 |
| CC(C)c1nnc2n1CCN(Cc1csc(-c3cnn(C)c3)n1)C2 | -2.17 |
| O=C(Nc1cccn(Cc2ccc(F)cc2)c1=O)c1csnn1 | 1.51 |
| Cn1[nH]c(C2CC2)c(-c2ccc3c(c2)OCO3)c1=N | -47.5 |
| CNc1ccnc(NCC(=O)Nc2cc(C)ccc2OC)n1 | -2.9 |
| O=C(CN1CCCCC1Cn1cncn1)NC1CCN(C2CC2)CC1 (stereo not given) | -19.3 |
| O=S(=O)(NCC1(O)CCOc2ccccc21)c1ccc(Cl)s1 (stereo not given) | 6.87 |
